Measurements from PMC7181320 (ACS Central Science, 2020).
Entries after “also recorded” stand apart in the source; their conditions may differ. Read-outs that look alike come from different tables or passages of the source.

Assays:
W173A N-His6-FhuD2 = target: T1, W173A N-His6-FhuD2 (Staphylococcus aureus, UniProt Q7BGA5, W197A); assay: Intrinsic Trp fluorescence quenching binding assay, FhuD2 mutant W173A; design: species or system S. aureus; conditions: FhuD2 variant W173A
T1 sequence (Q7BGA5 25-302 W197A): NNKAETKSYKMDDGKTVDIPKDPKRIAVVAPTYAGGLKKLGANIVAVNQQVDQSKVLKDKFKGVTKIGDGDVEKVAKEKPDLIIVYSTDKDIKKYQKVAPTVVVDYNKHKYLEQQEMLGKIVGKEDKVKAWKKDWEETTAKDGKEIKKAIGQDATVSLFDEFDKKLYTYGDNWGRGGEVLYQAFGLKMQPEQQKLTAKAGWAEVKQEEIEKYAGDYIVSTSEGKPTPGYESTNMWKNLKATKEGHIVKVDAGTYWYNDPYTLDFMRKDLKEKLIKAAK

Y169F N-His6-FhuD2 = target: T2, Y169F N-His6-FhuD2 (Staphylococcus aureus, UniProt Q7BGA5, Y193F); assay: Intrinsic Trp fluorescence quenching binding assay, FhuD2 mutant Y169F; design: species or system S. aureus; conditions: FhuD2 variant Y169F
T2 sequence (Q7BGA5 25-302 Y193F): T1 sequence (Q7BGA5 25-302 W197A)

Y106F N-His6-FhuD2 = Y106F N-His6-FhuD2 (Staphylococcus aureus, UniProt Q7BGA5, Y130F); assay: Intrinsic Trp fluorescence quenching binding assay, FhuD2 mutant Y106F; design: species or system S. aureus; conditions: FhuD2 variant Y106F
Y167F N-His6-FhuD2 = target: T3, Y167F N-His6-FhuD2 (Staphylococcus aureus, UniProt Q7BGA5, Y191F); assay: Intrinsic Trp fluorescence quenching binding assay, FhuD2 mutant Y167F; design: species or system S. aureus; conditions: FhuD2 variant Y167F
T3 sequence (Q7BGA5 25-302 Y191F): T1 sequence (Q7BGA5 25-302 W197A)

R175A N-His6-FhuD2 = target: T4, R175A N-His6-FhuD2 (Staphylococcus aureus, UniProt Q7BGA5, R199A); assay: Intrinsic Trp fluorescence quenching binding assay, FhuD2 mutant R175A; design: species or system S. aureus; conditions: FhuD2 variant R175A
T4 sequence (Q7BGA5 25-302 R199A): T1 sequence (Q7BGA5 25-302 W197A)

Y256F N-His6-FhuD2 = Y256F N-His6-FhuD2 (Staphylococcus aureus, UniProt Q7BGA5, Y280F); assay: Intrinsic Trp fluorescence quenching binding assay, FhuD2 mutant Y256F; design: species or system S. aureus
N-His6-FhuD2 = N-His6-FhuD2 (Staphylococcus aureus, UniProt Q7BGA5); assay: Intrinsic Trp fluorescence quenching binding assay, wild-type N-His6-FhuD2; design: species or system S. aureus
Procedure, shortened: (§1)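 Purified SBP constructs, truncated with an N-terminal His6 tag replacing the signal peptide. Binding of the fluorescent desferrioxamine probe, in metal-free and ferric forms, was read as quenching of the protein's intrinsic Trp fluorescence.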

W255A N-His6-FhuD2 = target: T5, W255A N-His6-FhuD2 (Staphylococcus aureus, UniProt Q7BGA5, W279A); assay: Intrinsic Trp fluorescence quenching binding assay, FhuD2 mutant W255A; design: species or system S. aureus; conditions: FhuD2 variant W255A
T5 sequence (Q7BGA5 25-302 W279A): T1 sequence (Q7BGA5 25-302 W197A)

N-His6-YxeB = N-His6-YxeB (Bacillus subtilis, UniProt P54941); assay: Intrinsic Trp fluorescence quenching binding assay, wild-type N-His6-YxeB; design: species or system B. subtilis
Procedure, shortened: as §1

Y254F N-His6-FhuD2 = target: T6, Y254F N-His6-FhuD2 (Staphylococcus aureus, UniProt Q7BGA5, Y278F); assay: Intrinsic Trp fluorescence quenching binding assay, FhuD2 mutant Y254F; design: species or system S. aureus; conditions: FhuD2 variant Y254F
T6 sequence (Q7BGA5 25-302 Y278F): T1 sequence (Q7BGA5 25-302 W197A)

[1] = Apparent KFe measurement by EDTA competition assay; type: physicochemical; conditions: 1.2 equiv EDTA, HEPES buffer pH 7.4
Procedure, shortened: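 Ferric siderophore (ferrioxamine B or E) treated with 1.2 equiv EDTA, with or without stoichiometric FhuD2. Remaining ferric siderophore is followed continuously by absorbance at 427 nm and expressed as relative percentage remaining. Apparent log KFe is calculated from the decay plots. At least two independent trials are run, with standard deviations reported.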

R175A = R175A (Staphylococcus aureus, UniProt Q7BGA5, R199A); assay: Intrinsic Trp fluorescence quenching; type: binding; conditions: read-out: app Kd; SD, n = 2
SBPs (FhuD2 or YxeB) = type: biochemical, S. aureus and B. subtilis; conditions: SBP-catalyzed exchange, FhuD2 and YxeB
Procedure, shortened: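 Truncated SBPs (FhuD2 or YxeB), each expressed with an N-terminal His6 tag in place of the signal peptide, at 100 nM with 4 μM ferric donor (FOB, FOE or human holo-transferrin). Started by adding 2 μM DFO-NBD probe, then fluorescence followed continuously (ex 475 nm; em 565 nm). Percent change in relative emission taken at 15 min against a matching no-SBP reaction.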

Y169F = Y169F (Staphylococcus aureus, UniProt Q7BGA5, Y193F); assay: Intrinsic Trp fluorescence quenching; type: binding; conditions: read-out: app Kd; SD, n = 2
Y254F = Y254F (Staphylococcus aureus, UniProt Q7BGA5, Y278F); assay: Intrinsic Trp fluorescence quenching; type: binding; conditions: read-out: app Kd; SD, n = 2
Y106F = Y106F (Staphylococcus aureus, UniProt Q7BGA5, Y130F); assay: Intrinsic Trp fluorescence quenching; type: binding; conditions: read-out: app Kd; SD, n = 2
Y256F = Y256F (Staphylococcus aureus, UniProt Q7BGA5, Y280F); assay: Intrinsic Trp fluorescence quenching; type: binding; conditions: read-out: app Kd; SD, n = 2
FhuD2 [2] = target: T7, FhuD2 (Staphylococcus aureus, UniProt Q7BGA5); assay: Intrinsic Trp fluorescence quenching; type: binding; conditions: read-out: app Kd; SD, n = 2; cited from earlier work
W255A = W255A (Staphylococcus aureus, UniProt Q7BGA5, W279A); assay: Intrinsic Trp fluorescence quenching; type: binding; conditions: read-out: app Kd; SD, n = 2
FhuD2 [3] = target: T7, FhuD2; assay: Intrinsic Trp fluorescence quenching; type: binding; conditions: read-out: app Kd; SD, n = 2
W173A = W173A (Staphylococcus aureus, UniProt Q7BGA5, W197A); assay: Intrinsic Trp fluorescence quenching; type: binding; conditions: read-out: app Kd; SD, n = 2
FhuD2 [4] = assay: FhuD2-catalyzed iron exchange from holo-Tf to DFO-NBD with additives; type: biochemical, S. aureus; conditions: 25 mM additive, 4 μM holo-Tf, 2 μM DFO-NBD
Procedure, shortened: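 FhuD2 is a truncated S. aureus construct with the N-terminal signal peptide replaced by an N-terminal His6 tag, used at 100 nM with holo-transferrin as iron donor. The reaction is started by adding the DFO-NBD probe, and fluorescence (ex 475 nm, em 560 nm) is monitored continuously. Quenching is expressed as percentage change relative to a control containing DFO-NBD and FhuD2 without iron donor.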

FhuD2 Y256F (S. aureus) = assay: other fluorescence titration
[5] = 25 °C; cited from earlier work

Sequence of N-His6-YxeB (P54941 21-321): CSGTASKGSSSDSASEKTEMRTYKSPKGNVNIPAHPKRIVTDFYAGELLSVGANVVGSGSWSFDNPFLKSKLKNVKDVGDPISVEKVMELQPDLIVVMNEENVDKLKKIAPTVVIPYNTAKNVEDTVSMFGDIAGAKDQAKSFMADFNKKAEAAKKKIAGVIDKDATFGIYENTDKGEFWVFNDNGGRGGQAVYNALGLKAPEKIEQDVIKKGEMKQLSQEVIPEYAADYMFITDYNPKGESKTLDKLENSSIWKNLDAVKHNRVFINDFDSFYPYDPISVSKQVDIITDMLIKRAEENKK
Sequence of human holo-transferrin (P02787 20-698): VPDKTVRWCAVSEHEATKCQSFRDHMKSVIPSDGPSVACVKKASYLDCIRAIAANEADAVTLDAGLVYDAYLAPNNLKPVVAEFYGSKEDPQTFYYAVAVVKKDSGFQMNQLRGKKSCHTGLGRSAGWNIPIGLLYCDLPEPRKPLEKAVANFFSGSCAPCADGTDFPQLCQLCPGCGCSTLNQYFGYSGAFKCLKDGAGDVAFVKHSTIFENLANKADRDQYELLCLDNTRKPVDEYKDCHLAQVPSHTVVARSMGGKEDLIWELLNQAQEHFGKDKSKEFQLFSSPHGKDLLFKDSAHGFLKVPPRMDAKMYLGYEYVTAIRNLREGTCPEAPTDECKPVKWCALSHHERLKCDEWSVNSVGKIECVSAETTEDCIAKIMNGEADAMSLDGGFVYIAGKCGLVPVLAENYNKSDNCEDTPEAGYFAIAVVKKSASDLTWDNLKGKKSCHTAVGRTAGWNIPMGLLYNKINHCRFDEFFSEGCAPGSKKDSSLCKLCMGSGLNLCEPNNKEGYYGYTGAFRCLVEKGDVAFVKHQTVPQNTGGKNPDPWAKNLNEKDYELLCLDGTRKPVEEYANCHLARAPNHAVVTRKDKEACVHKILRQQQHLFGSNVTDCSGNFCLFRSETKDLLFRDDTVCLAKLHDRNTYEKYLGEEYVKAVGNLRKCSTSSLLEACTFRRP

Compound: CC(=O)N(O)CCCCCNC(=O)CCC(=O)N(O)CCCCCNC(=O)CCC(=O)N(O)CCCCCN [DFOB, desferrioxamine B]
- Kd (W173A N-His6-FhuD2; app Kd): 100 ± 50 nM
- Kd (Y169F N-His6-FhuD2; app Kd): 70 ± 10 nM
- Kd (Y106F N-His6-FhuD2; app Kd): 80 ± 20 nM
- Kd (Y167F N-His6-FhuD2; app Kd): 60 ± 9 nM
- Kd (R175A N-His6-FhuD2; app Kd): 40 ± 9 nM
- Kd (Y256F N-His6-FhuD2): 80 ± 30 nM
- Kd (N-His6-FhuD2): 90 ± 10 nM
- Kd (W255A N-His6-FhuD2; app Kd): 60 ± 20 nM
- Kd (N-His6-YxeB): 30 ± 20 nM
- Kd (Y254F N-His6-FhuD2; app Kd): 50 ± 10 nM

Compound: CC(=O)N([O-])CCCCCNC(=O)CCC(=O)N([O-])CCCCCNC(=O)CCC(=O)N([O-])CCCCCNc1ccc([N+](=O)[O-])c2nonc12.[Fe+3] [FO-NBD, ferrioxamine B-2-(4-nitro-2,1,3-benzoxadiazol-7-yl) conjugate]
- apparent log KFe ([1]; no FhuD2): 30.8 ± 0.3
- app Kd (N-His6-FhuD2; wild-type N-His6-FhuD2 100 nM, TBS buffer pH 7.4, one site binding model): nanomolar affinity
- app Kd (N-His6-YxeB; wild-type N-His6-YxeB 100 nM, TBS buffer pH 7.4, one site binding model): nanomolar affinity

Compound: CC(=O)N([O-])CCCCCNC(=O)CCC(=O)N([O-])CCCCCNC(=O)CCC(=O)N([O-])CCCCCN.[Fe+3] [FOB, ferrioxamine B]
- Kd (W173A N-His6-FhuD2; read-out: app Kd): 60 ± 8 nM
- apparent log KFe ([1]; 1:1 stoichiometric complex with FhuD2): 28.5 ± 0.1
- apparent log KFe ([1]; no FhuD2): 30.3 ± 0.4
- Kd (R175A): 30 ± 9 nM
- ability to serve as ferric iron donor to DFO-NBD (SBPs (FhuD2 or YxeB)): serve as a donor of ferric iron; also recorded: serve as iron donor substrates
- Kd (Y169F N-His6-FhuD2; read-out: app Kd): 40 ± 9 nM
- Kd (Y169F): 40 ± 9 nM
- Kd (Y106F N-His6-FhuD2; read-out: app Kd): 40 ± 8 nM
- Kd (Y167F N-His6-FhuD2; read-out: app Kd): 40 ± 6 nM
- Kd (Y254F): 10 ± 2 nM
- Kd (Y106F): 40 ± 8 nM
- Kd (Y256F N-His6-FhuD2; read-out: app Kd, FhuD2 variant Y256F): 60 ± 10 nM
- Kd (Y256F): 60 ± 10 nM
- Kd (FhuD2 [2]): 30 ± 6 nM
- Kd (W255A N-His6-FhuD2; read-out: app Kd): 60 ± 50 nM
- Kd (Y254F N-His6-FhuD2; read-out: app Kd): 10 ± 2 nM

Compound: O=C1CCC(=O)N(O)CCCCCNC(=O)CCC(=O)N(O)CCCCCNC(=O)CCC(=O)N(O)CCCCCN1.[Fe+3] [FOE, ferrioxamine E]
- Kd (W255A): 30 ± 9 nM
- Kd (FhuD2 [3]): 50 ± 6 nM
- Kd (Y169F): 20 ± 2 nM
- Kd (Y106F): 80 ± 10 nM
- Kd (W173A): 90 ± 30 nM
- Kd (Y256F): 40 ± 20 nM

Compound: O=C([O-])O.[Na+] [NaHCO3]
- effect on FhuD2-catalyzed exchange of iron from holo-Tf to DFO-NBD (FhuD2 [4]): no apparent effect

Compound: human holo-transferrin (from UniProt P02787 20-698) (natural protein)
- Kd (FhuD2 Y256F (S. aureus)): 70 nM

Compound: transferrin: human ferric holo-transferrin, host iron source and iron donor substrate
- log KFe [5]: ≈ 22
- Kd (W173A N-His6-FhuD2; read-out: app Kd): 140 ± 30 nM
- Kd (Y169F N-His6-FhuD2; read-out: app Kd): 110 ± 20 nM
- Kd (Y167F N-His6-FhuD2; read-out: app Kd): 80 ± 20 nM
- Kd (R175A N-His6-FhuD2; read-out: app Kd): 110 ± 30 nM
- Kd (W255A N-His6-FhuD2; read-out: app Kd): 110 ± 80 nM
- Kd (Y254F N-His6-FhuD2; read-out: app Kd): 90 ± 20 nM
